In the RNAGym collection of RNA variant scans (doi:10.1038/nmeth.2970) one finds Kd data, which are given here for 38 variants.

A word on the Kd: it is the concentration at which binding is half-saturated.

B1: NELF-E aptamer (parent)
chain: CCCAACGACUGCCGAGCGAGAUUACGCUUGAGCGCCCCACUGAGGAUGCCCACGGGCGAUUGGGGCACGG

In this data set the parent is B1. Kind of data set: HiTS-RAP. The settings on record: with NELF-E (Drosophila). The essentials: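 Kd came from weighted Hill fits to the first binding curve, with intensities normalised to sequencing intensity and averaged per sequence, keeping only fits whose variance was below 1,000,000. That curve was imaged on an Illumina GAIIx flowcell, where sequenced aptamer DNA templates with a T7 promoter and ter site had been transcribed in situ by T7 RNA polymerase and halted by GST-Tus (30 minutes, 37°C). Before each image, clusters equilibrated for 30 minutes at room temperature with NELF-E-mOrange at 0.064 to 1000 nM in HEPES binding buffer.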
As to CCCAACGACUGCCGAGCGAGAUUACGCCUGAGCGCCCCACUGAGGAUGCCCUCGGGCGAUUGGGGCACGG [U28C A52U], the dissociation constant Kd is 32.7 nM. As to CCCAACGACUGCCGAGCGAGAUUACGUUGGAGCGCCCCACUGAGGAUGCCCACGGGCGAUUGGGGCACGG [C27U U29G], the Kd is 4.7 nM. As to CCCAACGACUGCCGAGCGAGAUUACGCUCGAGCGCCCCACUGAGGAUGCCCACGGGCGAUUGGGGUACGG [U29C C66U], the Kd stood at 5.81 nM. As for CCCAACGACUGCCGAGCGAGAUUACGCUCGAGCGCCCCACGGAGGAUGCCCACGGGCGAUUGGGGCACGG [U29C U41G], the Kd amounted to 5.09 nM.

Take CCCAACGACUGCCGAGCGAGAUUACGCCUGAGCGCCCCACCGAGGAUGCCCACGGGCGAUUGGGGCACGG [U28C U41C]: the Kd was 98.6 nM.

Take CCCAACGACUGCCGAGCGAGAUUACGCCUGAGCGCCCCACGGAGGAUGCCCACGGGCGAUUGGGGCACGG [U28C U41G]: the Kd is 11.9 nM.

As for CCCAACGACUGCCGAGCGAGAUUACGCUGGAGUGCCCCACUGAGGAUGCCCACGGGCGAUUGGGGCACGG [U29G C33U], the Kd amounted to 6.03 nM.

For the variant CCCAACGACUGCCGAGCGAGAUUACGCUGGAGGGCCCCACUGAGGAUGCCCACGGGCGAUUGGGGCACGG [U29G C33G], the Kd was determined as 6.45 nM. With CCCAACGACUGCCGAGCGAGAUUACGCUGGAGCGCCCCACUGAGGGUGCCCACGGGCGAUUGGGGCACGG [U29G A46G] the figure was 22.4 nM.

With CCCAACGACUGCCGAGCGAGAUUACGCUGGAGCGCCCCACUGAGGUUGCCCACGGGCGAUUGGGGCACGG [U29G A46U], the Kd turned out to be 77.8 nM. Take CCCAACGACUGCCGAGCGAGAUUACGUGUGAGCGCCCCACUGAGGAUGCCCACGGGCGAUUGGGGCACGG [C27U U28G]: the Kd came out at 5.03 nM. With CCCAACGACUGCCGAGCGAGAUUACGAUUGAGCGCCCCACUGAGGAUGCCCACGGGCGAUUGGGGCACGG [C27A] the figure was 4.28 nM; with CCCAACGACUGCCGAGCGAGAUUACGUUUGAGCGCCCCACUGAGGAUGCCCACGGGCGAUUGGGGCACGG [C27U], 4.14 nM; with CCCAACGACUGCCGAGCGAGAUUACGGUUGAGCGCCCCACUGAGGAUGCCCACGGGCGAUUGGGGCACGG [C27G], 5.01 nM. For CCCAACGACUGCCGAGCGAGAUUACGCUGGAGCGCCUCACUGAGGAUGCCCACGGGCGAUUGGGGCACGG [U29G C37U], the Kd was determined as 12.4 nM.

CCCAACGACUGCCGAGCGAGAUUACGCUGGAGCGCCACACUGAGGAUGCCCACGGGCGAUUGGGGCACGG [U29G C37A]: the Kd is 14.8 nM. As for CCCAACGACUGCCGAGCGAGAUUACGCUGGAGCGCCGCACUGAGGAUGCCCACGGGCGAUUGGGGCACGG [U29G C37G], the figure is 8.38 nM. Take CCCAACGACUGCCGAGCGAGAUUACGCAGGAGCGCCCCACUGAGGAUGCCCACGGGCGAUUGGGGCACGG [U28A U29G]: the Kd was found to be 4.82 nM.

On to CCCAACGACUGCCGAGCGAGAUUACGCAAGAGCGCCCCACUGAGGAUGCCCACGGGCGAUUGGGGCACGG [U28A U29A], for which the Kd amounted to 4.14 nM. Take CCCAACGACUGCCGAGCGAGAUUACGCUGGAGCGGCCCACUGAGGAUGCCCACGGGCGAUUGGGGCACGG [U29G C35G]: the Kd turned out to be 4.89 nM. With CCCAACGACUGCCGAGCGAGAUUACGCUGGAGCGUCCCACUGAGGAUGCCCACGGGCGAUUGGGGCACGG [U29G C35U] the figure was 17.1 nM; with CCCAACGACUGCCGAGCGAGAUUACACUUGAGCGCCCCACUGAGGAUGCCCACGGGUGAUUGGGGCACGG [G26A C57U], 6.13 nM; with CCCAACGACUGCCGAGCGAGAUUACGCUGGAGCGCCCCGCUGAGGAUGCCCACGGGCGAUUGGGGCACGG [U29G A39G], 7.69 nM.

Turning to CCCAACGACUGCCGAGCGAGAUUACGCUGGAGCGCCCCUCUGAGGAUGCCCACGGGCGAUUGGGGCACGG [U29G A39U], the Kd is 26.4 nM. As for CCCAACGACUGCCGAGCGAGAUUACGCUGGAGCGCCCCCCUGAGGAUGCCCACGGGCGAUUGGGGCACGG [U29G A39C], the figure is 24.7 nM; as for CCCAACGACUGCCGAGCGAGAUUACGCGUGAGCGCCCCACGGAGGAUGCCCACGGGCGAUUGGGGCACGG [U28G U41G], 5.18 nM.

For the variant CCCAACGACUGCCGAGCGAGAUUACUCUGGAGCGCCCCACUGAGGAUGCCCACGGGCGAUUGGGGCACGG [G26U U29G], the Kd stood at 7.41 nM. With CCCAACGACUGCCGAGCGAGAUUACCGUUGAGCGCCCCACUGAGGAUGCCCACGGGCGAUUGGGGCACGG [G26C C27G] the figure was 3.95 nM.

As to CCCAACGACUGCCGAGCGAGAUUACGCCUGAGCGCCCCUCUGAGGAUGCCCACGGGCGAUUGGGGCACGG [U28C A39U], the Kd amounted to 51.1 nM. CCCAACGACUGCCGAGCGAGAUUACGGUGGAGCGCCCCACUGAGGAUGCCCACGGGCGAUUGGGGCACGG [C27G U29G]: the Kd was determined as 5.43 nM. As for CCCAACGACUGCCGAGCGAGAUUAUGCUUGAGCGCCCCACGGAGGAUGCCCACGGGCGAUUGGGGCACGG [C25U U41G], the figure is 6.6 nM; as for CCCAACGACUGCCGAGCGAGAUUACGCCUGAGCACCCCACUGAGGAUGCCCACGGGCGAUUGGGGCACGG [U28C G34A], 37.6 nM; as for CCCAACGACUGCCGAGCGAGAUUACACUGGAGCGCCCCACUGAGGAUGCCCACGGGCGAUUGGGGCACGG [G26A U29G], 5.28 nM. Take CCCAACGACUGCCGAGCGAGAUUACGCCGGAGCGCCCCACUGAGGAUGCCCACGGGCGAUUGGGGCACGG [U28C U29G]: the Kd amounted to 8.69 nM. As for CCCAACGACUGCCGAGCGAGAUUACACUUGAGCGCCCCACUGAGGAUGCCCACGGGCGAUUGGGGCGCGG [G26A A67G], the figure is 4.9 nM.

Turning to CCCAACGACUGCCGAGCGAGAUUACGCGUGAGCGCCCCGCUGAGGAUGCCCACGGGCGAUUGGGGCACGG [U28G A39G], the Kd is 11.2 nM. Consider CCCAACGACUGCCGAGCGAGAUUACGCUGGGGCGCCCCACUGAGGAUGCCCACGGGCGAUUGGGGCACGG [U29G A31G], for which the dissociation constant (Kd) was determined as 6.61 nM. With CCCAACGACUGCCGAGCGAGAUUACGCUGGUGCGCCCCACUGAGGAUGCCCACGGGCGAUUGGGGCACGG [U29G A31U] the figure was 6.06 nM.
